Measurements taken from ChEMBL document CHEMBL4330096, “Discovery of potent and selective 5-azaindazole inhibitors of leucine-rich repeat kinase 2 (LRRK2) - Part 1” (Bioorg Med Chem Lett, 2019).

How the values were obtained:
[1] = biological target: Proto-oncogene tyrosine-protein kinase Src (Homo sapiens) (UniProt P12931); test: Inhibition of Src (unknown origin) at 10 uM relative to control
How it was run: (§1)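 Single-concentration screen across a panel of 59 protein kinases, with each compound tested at one fixed concentration. The read-out is residual kinase activity relative to control. Panel results are also condensed into a rescaled geometric mean (RGM) selectivity score.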

[2] = biological target: Mitogen-activated protein kinase 14 (Homo sapiens) (UniProt Q16539); test: Inhibition of p38a MAPK (unknown origin) at 10 uM relative to control; how it was run: as §1
Sequence of Mitogen-activated protein kinase 14 (Homo sapiens) (Q16539 whole entry): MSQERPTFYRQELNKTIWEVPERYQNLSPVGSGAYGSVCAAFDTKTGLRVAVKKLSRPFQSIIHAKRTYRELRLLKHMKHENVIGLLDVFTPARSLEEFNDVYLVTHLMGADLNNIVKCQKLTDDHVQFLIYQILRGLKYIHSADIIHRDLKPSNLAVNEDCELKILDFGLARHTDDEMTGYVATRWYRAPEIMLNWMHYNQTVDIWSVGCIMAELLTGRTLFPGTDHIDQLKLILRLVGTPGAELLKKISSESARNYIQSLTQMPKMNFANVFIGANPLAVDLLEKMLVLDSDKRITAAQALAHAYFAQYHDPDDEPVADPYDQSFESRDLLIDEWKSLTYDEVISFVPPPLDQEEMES

[3] = biological target: Serine/threonine-protein kinase N2 (Homo sapiens) (UniProt Q16513); test: Inhibition of PRK2 (unknown origin) at 10 uM relative to control
Sequence of Serine/threonine-protein kinase N2 (Homo sapiens) (Q16513 whole entry, looked up): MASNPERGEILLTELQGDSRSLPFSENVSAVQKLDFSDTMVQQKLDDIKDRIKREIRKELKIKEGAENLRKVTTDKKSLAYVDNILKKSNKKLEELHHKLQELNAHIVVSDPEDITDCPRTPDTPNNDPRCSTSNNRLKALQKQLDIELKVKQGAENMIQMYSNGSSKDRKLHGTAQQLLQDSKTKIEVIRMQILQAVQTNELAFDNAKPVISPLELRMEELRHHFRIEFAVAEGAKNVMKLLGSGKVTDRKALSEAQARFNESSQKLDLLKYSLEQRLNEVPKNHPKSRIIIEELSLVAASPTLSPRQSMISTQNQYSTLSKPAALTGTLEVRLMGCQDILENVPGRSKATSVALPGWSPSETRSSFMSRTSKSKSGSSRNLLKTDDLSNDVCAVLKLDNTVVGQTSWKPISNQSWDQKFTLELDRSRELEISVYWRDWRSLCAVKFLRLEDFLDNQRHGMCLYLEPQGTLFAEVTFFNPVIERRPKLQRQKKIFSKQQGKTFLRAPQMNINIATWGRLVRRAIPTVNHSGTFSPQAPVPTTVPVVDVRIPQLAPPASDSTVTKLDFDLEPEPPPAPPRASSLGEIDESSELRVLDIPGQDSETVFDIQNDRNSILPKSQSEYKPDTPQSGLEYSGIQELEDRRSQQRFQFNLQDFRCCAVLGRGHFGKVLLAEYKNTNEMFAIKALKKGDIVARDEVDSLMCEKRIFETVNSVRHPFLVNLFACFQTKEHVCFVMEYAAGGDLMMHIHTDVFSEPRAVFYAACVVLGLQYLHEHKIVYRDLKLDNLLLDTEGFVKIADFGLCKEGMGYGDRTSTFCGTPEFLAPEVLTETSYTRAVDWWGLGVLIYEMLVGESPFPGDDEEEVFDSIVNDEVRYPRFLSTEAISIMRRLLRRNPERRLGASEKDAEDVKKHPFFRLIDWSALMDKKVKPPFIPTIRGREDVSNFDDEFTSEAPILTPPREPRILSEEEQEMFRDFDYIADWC
How it was run: (§2)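 Single-concentration screen of each compound against a 59-protein-kinase panel, run at 10 µM or 1 µM. Activity relative to control is shown as a heat map across the panel.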

[4] = biological target: T1, Serine/threonine-protein kinase Chk1 (Homo sapiens) (UniProt O14757); test: Inhibition of CHK1 (unknown origin) at 10 uM relative to control
T1 sequence (whole entry): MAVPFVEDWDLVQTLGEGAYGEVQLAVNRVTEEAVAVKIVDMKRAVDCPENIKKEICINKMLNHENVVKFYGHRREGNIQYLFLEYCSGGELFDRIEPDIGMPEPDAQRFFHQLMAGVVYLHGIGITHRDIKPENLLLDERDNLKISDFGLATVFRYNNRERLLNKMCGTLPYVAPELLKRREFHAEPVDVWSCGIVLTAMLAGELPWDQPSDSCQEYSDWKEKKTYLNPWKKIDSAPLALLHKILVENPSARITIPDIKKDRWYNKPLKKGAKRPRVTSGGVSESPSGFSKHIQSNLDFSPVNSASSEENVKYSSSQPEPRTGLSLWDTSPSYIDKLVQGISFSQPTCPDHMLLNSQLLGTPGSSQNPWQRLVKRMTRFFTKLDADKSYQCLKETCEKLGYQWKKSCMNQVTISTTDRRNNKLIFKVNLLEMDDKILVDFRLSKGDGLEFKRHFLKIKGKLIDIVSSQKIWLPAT
How it was run: (§3)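 Single-point screen of each compound against a panel of 59 protein kinases, at 1 or 10 μM. The panel data are also summarised as a rescaled geometric mean selectivity score.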

[5] = biological target: Casein kinase I (Homo sapiens) (UniProt Q9HCP0+P78368+P48730+P49674+P48729); test: Inhibition of CK1 (unknown origin) at 10 uM relative to control; assay type: protein assay; how it was run: as §3
[6] = biological target: Tyrosine-protein kinase SYK (Homo sapiens) (UniProt P43405); test: Inhibition of SYK (unknown origin) at 10 uM relative to control; how it was run: as §1
[7] = biological target: Tyrosine-protein kinase Lck (Homo sapiens) (UniProt P06239); test: Inhibition of Lck (unknown origin) at 10 uM relative to control; how it was run: as §3
Sequence of Tyrosine-protein kinase Lck (Homo sapiens) (P06239 2-509 limits assumed): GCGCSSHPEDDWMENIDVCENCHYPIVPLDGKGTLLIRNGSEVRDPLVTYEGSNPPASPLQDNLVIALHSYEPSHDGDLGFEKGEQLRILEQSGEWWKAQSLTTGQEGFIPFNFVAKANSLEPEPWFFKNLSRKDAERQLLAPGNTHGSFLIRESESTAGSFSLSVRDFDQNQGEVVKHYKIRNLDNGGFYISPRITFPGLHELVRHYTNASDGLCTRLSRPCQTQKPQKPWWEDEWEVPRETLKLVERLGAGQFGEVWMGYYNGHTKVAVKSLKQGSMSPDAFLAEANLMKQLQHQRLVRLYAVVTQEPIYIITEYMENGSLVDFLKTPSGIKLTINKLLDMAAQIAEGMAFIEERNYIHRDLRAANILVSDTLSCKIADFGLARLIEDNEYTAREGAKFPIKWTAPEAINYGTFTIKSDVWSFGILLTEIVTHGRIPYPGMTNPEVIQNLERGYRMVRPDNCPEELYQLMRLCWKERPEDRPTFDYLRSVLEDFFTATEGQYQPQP

[8] = biological target: MAP kinase-interacting serine/threonine-protein kinase 1 (Homo sapiens) (UniProt Q9BUB5); test: Inhibition of MNK1 (unknown origin) at 10 uM relative to control; how it was run: as §2
Sequence of MAP kinase-interacting serine/threonine-protein kinase 1 (Homo sapiens) (Q9BUB5 whole entry, looked up): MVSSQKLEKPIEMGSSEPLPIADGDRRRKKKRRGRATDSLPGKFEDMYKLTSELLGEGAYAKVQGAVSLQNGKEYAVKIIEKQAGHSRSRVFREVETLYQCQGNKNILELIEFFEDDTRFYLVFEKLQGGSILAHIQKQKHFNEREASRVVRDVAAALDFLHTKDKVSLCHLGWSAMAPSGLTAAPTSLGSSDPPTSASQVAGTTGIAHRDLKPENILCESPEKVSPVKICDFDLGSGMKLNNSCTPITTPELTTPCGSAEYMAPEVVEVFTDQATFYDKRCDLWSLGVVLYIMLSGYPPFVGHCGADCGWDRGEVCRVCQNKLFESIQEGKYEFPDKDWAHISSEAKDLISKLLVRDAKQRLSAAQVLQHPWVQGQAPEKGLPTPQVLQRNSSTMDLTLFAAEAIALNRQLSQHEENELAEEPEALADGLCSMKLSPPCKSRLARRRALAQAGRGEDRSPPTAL

[9] = biological target: Mitogen-activated protein kinase 3 (Homo sapiens) (UniProt P27361); test: Inhibition of ERK1 (unknown origin) at 10 uM relative to control; how it was run: as §3
Sequence of Mitogen-activated protein kinase 3 (Homo sapiens) (P27361 whole entry): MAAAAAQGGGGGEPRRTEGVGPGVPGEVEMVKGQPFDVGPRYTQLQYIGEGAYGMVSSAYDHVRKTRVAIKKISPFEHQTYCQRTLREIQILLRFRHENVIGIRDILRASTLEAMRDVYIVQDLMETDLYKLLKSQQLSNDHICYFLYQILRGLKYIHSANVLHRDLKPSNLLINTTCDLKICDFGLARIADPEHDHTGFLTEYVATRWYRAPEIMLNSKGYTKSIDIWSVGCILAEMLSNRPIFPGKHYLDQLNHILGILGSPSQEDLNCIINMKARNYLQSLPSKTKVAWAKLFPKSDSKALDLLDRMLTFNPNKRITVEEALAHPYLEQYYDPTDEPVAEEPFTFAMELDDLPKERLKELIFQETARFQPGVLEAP

[10] = biological target: Serine/threonine-protein kinase 26 (Homo sapiens) (UniProt Q9P289); test: Inhibition of MST4 (unknown origin) at 10 uM relative to control; how it was run: as §2
Sequence of Serine/threonine-protein kinase 26 (Homo sapiens) (Q9P289 2-416 limits assumed): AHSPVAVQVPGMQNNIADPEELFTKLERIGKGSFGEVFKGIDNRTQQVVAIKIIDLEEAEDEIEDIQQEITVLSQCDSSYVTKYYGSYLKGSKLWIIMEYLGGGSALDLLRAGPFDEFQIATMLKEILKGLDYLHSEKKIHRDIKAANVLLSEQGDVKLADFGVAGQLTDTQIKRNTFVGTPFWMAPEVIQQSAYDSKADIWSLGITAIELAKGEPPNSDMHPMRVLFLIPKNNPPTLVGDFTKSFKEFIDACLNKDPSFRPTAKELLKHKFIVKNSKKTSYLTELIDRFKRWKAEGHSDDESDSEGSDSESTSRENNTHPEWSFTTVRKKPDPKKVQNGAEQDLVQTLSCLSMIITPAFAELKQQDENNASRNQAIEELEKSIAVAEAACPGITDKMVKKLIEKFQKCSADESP

[11] = biological target: T2, Serine/threonine-protein kinase 3 (Homo sapiens) (UniProt Q13188); test: Inhibition of MST2 (unknown origin) at 10 uM relative to control; how it was run: as §2
T2 sequence (whole entry): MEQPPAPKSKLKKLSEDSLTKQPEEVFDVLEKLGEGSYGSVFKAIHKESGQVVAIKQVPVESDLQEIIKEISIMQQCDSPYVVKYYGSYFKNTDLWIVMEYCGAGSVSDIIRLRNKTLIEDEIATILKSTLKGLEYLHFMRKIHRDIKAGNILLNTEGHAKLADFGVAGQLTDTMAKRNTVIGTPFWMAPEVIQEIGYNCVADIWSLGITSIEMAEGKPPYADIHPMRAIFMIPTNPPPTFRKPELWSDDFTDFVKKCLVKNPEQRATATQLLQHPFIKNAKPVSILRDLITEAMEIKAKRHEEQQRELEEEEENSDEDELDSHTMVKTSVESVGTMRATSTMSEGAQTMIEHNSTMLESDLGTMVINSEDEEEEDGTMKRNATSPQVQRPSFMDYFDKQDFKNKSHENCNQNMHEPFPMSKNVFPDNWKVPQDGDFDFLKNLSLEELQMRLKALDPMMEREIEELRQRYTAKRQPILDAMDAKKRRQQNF

[12] = biological target: Phosphorylase kinase (Homo sapiens) (UniProt P15735+P46020+P46019+Q93100+Q16816); test: Inhibition of PHK (unknown origin) at 10 uM relative to control; assay type: protein-complex assay; how it was run: as §2
[13] = biological target: MAP/microtubule affinity-regulating kinase 3 (Homo sapiens) (UniProt P27448); test: Inhibition of MARK3 (unknown origin) at 10 uM relative to control; how it was run: as §2
Sequence of MAP/microtubule affinity-regulating kinase 3 (Homo sapiens) (P27448 whole entry, looked up): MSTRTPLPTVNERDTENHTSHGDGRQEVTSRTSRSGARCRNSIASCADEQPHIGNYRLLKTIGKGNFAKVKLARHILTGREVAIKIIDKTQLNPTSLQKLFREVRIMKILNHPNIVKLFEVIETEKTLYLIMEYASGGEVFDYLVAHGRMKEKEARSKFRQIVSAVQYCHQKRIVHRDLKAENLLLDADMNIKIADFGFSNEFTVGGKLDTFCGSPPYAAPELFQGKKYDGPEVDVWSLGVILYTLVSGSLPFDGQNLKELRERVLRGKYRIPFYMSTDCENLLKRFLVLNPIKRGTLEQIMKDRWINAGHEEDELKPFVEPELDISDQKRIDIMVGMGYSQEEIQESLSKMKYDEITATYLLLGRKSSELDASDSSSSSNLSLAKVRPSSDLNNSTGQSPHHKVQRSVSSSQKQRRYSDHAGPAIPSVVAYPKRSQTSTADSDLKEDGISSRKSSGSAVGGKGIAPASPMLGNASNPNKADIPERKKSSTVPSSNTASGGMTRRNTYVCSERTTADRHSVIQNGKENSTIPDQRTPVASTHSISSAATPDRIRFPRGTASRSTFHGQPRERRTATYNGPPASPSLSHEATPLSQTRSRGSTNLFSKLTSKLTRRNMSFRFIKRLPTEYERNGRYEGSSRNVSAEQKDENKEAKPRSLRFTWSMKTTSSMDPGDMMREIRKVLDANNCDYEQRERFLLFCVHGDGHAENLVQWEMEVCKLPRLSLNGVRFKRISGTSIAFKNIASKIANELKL

Sequence of Proto-oncogene tyrosine-protein kinase Src (Homo sapiens) (P12931 2-536 limits assumed): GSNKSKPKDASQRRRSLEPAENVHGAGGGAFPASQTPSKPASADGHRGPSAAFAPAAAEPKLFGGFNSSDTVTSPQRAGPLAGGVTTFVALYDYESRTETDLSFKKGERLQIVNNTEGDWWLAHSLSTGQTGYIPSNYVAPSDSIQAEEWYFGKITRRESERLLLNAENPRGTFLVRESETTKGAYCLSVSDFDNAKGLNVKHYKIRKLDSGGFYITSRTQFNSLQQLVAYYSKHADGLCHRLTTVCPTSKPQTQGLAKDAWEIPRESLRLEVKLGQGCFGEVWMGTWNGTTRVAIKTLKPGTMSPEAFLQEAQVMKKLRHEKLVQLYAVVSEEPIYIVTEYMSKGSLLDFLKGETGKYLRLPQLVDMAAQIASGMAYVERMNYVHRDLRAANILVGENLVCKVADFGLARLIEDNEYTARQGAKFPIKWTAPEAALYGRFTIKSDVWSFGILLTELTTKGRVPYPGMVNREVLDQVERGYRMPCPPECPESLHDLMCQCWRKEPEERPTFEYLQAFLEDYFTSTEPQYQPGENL

Compound	inhibition [1] [%]	inhibition [2] [%]	inhibition [3] [%]	inhibition [4] [%]	inhibition [5] [%]	inhibition [6] [%]	inhibition [7] [%]	inhibition [8] [%]	inhibition [9] [%]	inhibition [10] [%]	inhibition [11] [%]	inhibition [12] [%]	inhibition [13] [%]
Cc1n[nH]c2ccnc(NC3CCCCC3)c12	0	9	63	0	27	17	13	0	40	51	80	60	34
Cc1n[nH]c2ccnc(Nc3ccc4ncsc4c3)c12		0		13	77	0	8				72		36
Cc1n[nH]c2ccnc(OC3CCCCC3)c12	47	0	92	27	86	16	47	12	48	48	79	82	46
Cc1n[nH]c2ccnc(Nc3ccccc3F)c12	23	10	50	43	46	0	22	18	69	28	66	45	46
